Assay results: ChEMBL document CHEMBL1649236, “The structure of the dizinc subclass B2 metallo-beta-lactamase CphA reveals that the second inhibitory zinc ion binds in the histidine site” (Antimicrob Agents Chemother, 2009); call rule not given here

What was measured:
[1] = compound: C[C@@H](O)[C@H]1C(=O)N2C(C(=O)O)=C(SCCNC=N)C[C@H]12; assay: (§1) Activity of Aeromonas hydrophila metallo-betalactamase CphA expressed in Escherichia coli BL21(DE3) by spectrophotometric analysis in presence of < 0.4 uM zinc ions
Method in brief: (§2)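 Steady-state kinetics (kcat, Km, kcat/Km) at 30°C in 15 mM cacodylate pH 6.5, no added Zn2+ (free [Zn2+] < 0.4 µM), enzyme as the mono-zinc form (one Zn per molecule). Substrates imipenem, nitrocefin and CENTA. N233A mutant from E. coli BL21 (DE3) pLysS Star, purified to homogeneity, mass checked by ESI-MS. Standard errors below 10%.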

[2] = compound: O=C(Cc1cccs1)N[C@@H]1C(=O)N2C(C(=O)O)=C(/C=C/c3ccc([N+](=O)[O-])cc3[N+](=O)[O-])CS[C@H]12; assay: as §1; method in brief: as §2
[3] = compound: O=C(Cc1cccs1)N[C@@H]1C(=O)N2C(C(=O)O)=C(CSc3ccc([N+](=O)[O-])c(C(=O)O)c3)CS[C@H]12; assay: as §1; method in brief: as §2
[4] = compound: C[C@@H](O)[C@H]1C(=O)N2C(C(=O)O)=C(SCCNC=N)C[C@H]12; assay: (§3) Ratio of Kcat to Km for Aeromonas hydrophila metallo-betalactamase CphA expressed in Escherichia coli BL21(DE3) by spectrophotometric analysis in presence of < 0.4 uM zinc ions; method in brief: as §2
[5] = compound: O=C(Cc1cccs1)N[C@@H]1C(=O)N2C(C(=O)O)=C(/C=C/c3ccc([N+](=O)[O-])cc3[N+](=O)[O-])CS[C@H]12; assay: as §3; method in brief: as §2
[6] = compound: O=C(Cc1cccs1)N[C@@H]1C(=O)N2C(C(=O)O)=C(CSc3ccc([N+](=O)[O-])c(C(=O)O)c3)CS[C@H]12; assay: as §3; method in brief: as §2

B1: Metallo-beta-lactamase type 2 (Aeromonas hydrophila), P26918 (protein)
chain: MMKGWMKCGLAGAVVLMASFWGGSVRAAGMSLTQVSGPVYVVEDNYYVQENSMVYFGAKGVTVVGATWTPDTARELHKLIKRVSRKPVLEVINTNYHTDRAGGNAYWKSIGAKVVSTRQTRDLMKSDWAEIVAFTRKGLPEYPDLPLVLPNVVHDGDFTLQEGKVRAFYAGPAHTPDGIFVYFPDEQVLYGNCILKEKLGNLSFADVKAYPQTLERLKAMKLPIKTVIGGHDSPLHGPELIDHYEALIKAAPQS
B1 gave a Km [1] of 340 µM, a kcat [1] of 1200 s⁻¹ and a Km [2] of 1300 µM. For the same protein, the kcat [2] was 0.008 s⁻¹, the Km [3] was “Not Active” and the kcat [3] was “Not Active”. For the same protein, the kcat/Km [4] was 3.5e+06 M⁻¹ s⁻¹, the kcat/Km [5] was 6 M⁻¹ s⁻¹ and the kcat/Km [6] was “Not Active”.
